# From PubChem BioAssay
# CAL PDZ FP-1: inhibitors of human CAL PDZ peptide binding. purified CAL PDZ, TMR-peptide fluorescence polarization, 1 h. 300,000 compounds, 0.92% hits. AID 602252. Q9HD26. inhibition, % at 24.9 µM;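 active = mean inhibition of at least 30% with at least half of replicates also reaching 30%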;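 note: 0% = DMSO neutral control and 100% = excess unlabeled competitor peptide PRC23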
# ARNT TACC3 PPI: ARNT/TACC3 interaction disruption. AlphaScreen His-ARNT PAS-B/GST-TACC3 binding, luminescence; TACC3 fragment carries E629A point mutation. 390,000 compounds, 0.66% hits. Q9Y6A5. inhibition, % at 9.99 µM;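 active = mean inhibition of replicates at least 50% and at least half of replicates each reaching 50%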;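 note: 0% = complete ARNT plus TACC3 wells and 100% = ARNT alone without TACC3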
# CAL PDZ FP-2: human CAL PDZ-peptide interaction inhibition; Q9HD26; purified CAL PDZ, TMR-peptide fluorescence polarization, 1 h; inhibition, % at 20 µM; 330,000 compounds, 0.02% hits; AID 504414;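 active = highest replicate inhibition of at least 40%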;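 note: plate controls were DMSO neutral control wells for no effect and unlabeled competitor peptide control wells for full effect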
#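 Control set: unlabelled peptide and DMSO controls / Material: purified CerCALP PDZ construct / Timing: 1 h incubation at room temperature before polarization reading / Doses: 20 µM, one dose / Detection: fluorescence polarization (mP)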
# An asterisk follows results filed as active; . = no result given; + = active, no number. Rows were chosen to be rich in hits. Some 1.2% of all compounds tested hit in one or more screens of this group.
SMILES,CAL PDZ FP-1,ARNT TACC3 PPI,CAL PDZ FP-2
OC1(CC#CCN2CCCCC2)c2ccccc2-c2ccccc21,-6,-4,-2
C[C@@H]1CCCCO[C@H](CN(C)CC2CCCCC2)[C@@H](C)CN([C@H](C)CO)C(=O)c2cc(NC(=O)NC3CCCCC3)ccc2O1,.,-2,.
Cc1noc(C)c1NC(=O)Nc1cccc2c1O[C@H](CN(C)S(=O)(=O)c1ccc(F)cc1)[C@@H](C)CN([C@@H](C)CO)C2=O,.,-6,.
COc1cc(NC(C)CCCNC(C)C)c2ncccc2c1OC (stereo not drawn),0,59*,1
COc1ccc(C(C[N+](=O)[O-])c2c(C)[nH]n(-c3ccccc3)c2=O)cc1 (stereo not drawn),-3,72*,.
CC(=NNc1nc2ccccc2s1)c1ccncn1,-3,70*,1
COc1ccc(O)c(C2=Nc3ccccc3N=C(c3ccco3)C2)c1,-1,53*,0
C[C@H](CO)N1C[C@H](C)[C@H](CN(C)S(C)(=O)=O)Oc2ccc(NS(=O)(=O)c3cccs3)cc2CC1=O,.,-24,.
C[C@@H]1CCCCO[C@H](CN(C)S(C)(=O)=O)[C@@H](C)CN([C@@H](C)CO)C(=O)c2cc(NC(=O)c3ccccc3)ccc2O1,.,-13,.
O=S(=O)(N[C@@H]1CC[C@@H](CCn2cc(-c3ccccc3F)nn2)O[C@@H]1CO)c1ccc(Cl)cc1,.,8,.
C[C@H](CO)N1C[C@H](C)[C@@H](CN(C)Cc2ccccc2)Oc2ncc(-c3ccccc3F)cc2C1=O,.,0,.
COC(=O)c1ccc(S(=O)(=O)NCCc2ccccc2OC)n1C,69*,-3,-1
C=C(C)CNC(=S)NNC(=O)c1ccncc1,-1,-2,-3
COCc1cn(CC[C@H]2CC[C@H](NC(=O)c3ccc(F)cc3)[C@H](CO)O2)nn1,.,-1,.
COc1ccc(CN(C)C[C@@H]2Oc3c(NS(=O)(=O)c4ccc(Cl)cc4)cccc3C(=O)N([C@H](C)CO)C[C@@H]2C)cc1,.,-6,.
Cc1noc(C)c1NC(=O)N(C)C[C@H]1Oc2ccc(N(C)C)cc2C(=O)N([C@@H](C)CO)C[C@H]1C,.,-4,.
C[C@@H]1CN([C@H](C)CO)C(=O)Cc2cc(NC(=O)Nc3cccc4ccccc34)ccc2O[C@@H]1CN(C)CC1CC1,.,9,.
CN(C)S(=O)(=O)c1ccc(C(=O)NC2CCCc3ccccc32)cc1 (stereo not drawn),71*,-1,-2
CCOC(=O)C1CCCN(S(=O)(=O)c2ccc(C)cc2)C1 (stereo not drawn),-3,0,-1
COc1ccc(C)cc1NC(=O)Cn1c(=O)oc2ccccc21,56*,-7,-1
Nc1nn2c(C(F)(F)F)cc(=O)[nH]c2c1N=Nc1cccc(F)c1,.,-2,1
Cc1cc(C(F)(F)F)c2c(C)nn(-c3ccccc3)c2n1,.,-46,0
COc1ccc(S(=O)(=O)Nc2ccc3c(c2)C(=O)N([C@@H](C)CO)C[C@H](C)[C@@H](CN(C)CC2CCCCC2)OCCCC[C@H](C)O3)cc1,.,-3,.
CCOC(=O)c1cnn(-c2ccc([N+](=O)[O-])cc2)c1N,60*,-11,0
C[C@@H]1CN([C@H](C)CO)C(=O)Cc2cc(NC(=O)Nc3cccc4ccccc34)ccc2O[C@H]1CN(C)CC1CCCCC1,.,17,.
SMILES,CAL PDZ FP-1,ARNT TACC3 PPI,CAL PDZ FP-2
O=C(O)C1C2C=CC(C2)C1C(=O)NCCCN1CCCC1=O (stereo not drawn),.,-21,0
O=C(N[C@@H]1CC[C@@H](CCNS(=O)(=O)c2ccc(F)cc2)O[C@@H]1CO)C1CCCC1,.,-9,.
CO[C@@H](CN(C)C(=O)C1CC1)[C@@H](C)CN(C(=O)Nc1ccc(C(F)(F)F)cc1)[C@@H](C)CO,.,9,.
CCC(C)C(NC(=O)C(C)NC(=O)CNC(=O)CNC(=O)OCc1ccccc1)C(=O)OC (stereo not drawn),47*,0,-1
C[C@H](CO)N1C[C@H](C)[C@@H](CN(C)Cc2ccc(C(=O)O)cc2)OCCCC[C@H](C)Oc2ccc(NC(=O)c3ccncc3)cc2C1=O,.,-26,.
O=C(CSc1nnc(CNC(=O)c2ccccc2)o1)c1ccc(Cl)cc1,-7,-7,-1
NC(=O)C1c2ccccc2Oc2ccccc21,75*,-7,.
O=C(Nc1ccc(F)cc1)c1nc[nH]c1C(=O)O,28,54*,0
CCCC1Nc2ccc(C(=O)O)cc2C2C=CCC12 (stereo not drawn),.,9,-1
O=C(c1cc(COc2ccccc2)on1)N1CCCC(OCc2cccnc2)C1 (stereo not drawn),-4,-1,-1
Nc1ncnc2c1C(c1ccccc1)c1c(ccc3ccccc13)O2 (stereo not drawn),-5,-9,62*
CCn1cc(C(=O)N[C@H](C(=O)NCCCOC)C(C)C)c(=O)c2cc3c(cc21)OCO3,-2,-12,-1
COc1cccc(-n2c(=O)c3ccccc3n(CC(=O)NCC3CCCO3)c2=O)c1 (stereo not drawn),-9,-8,0
COc1ccc(NC(=O)CSc2nnc(-c3ccccn3)n2N)cc1Cl,3,2,-2
C[C@H](CO)N1C[C@H](C)[C@H](CN(C)Cc2ccc(C(F)(F)F)cc2)Oc2ccc(NS(=O)(=O)c3cccs3)cc2C1=O,.,2,.
O=C(N/N=C(\c1ccccc1)c1cccnc1)c1ccc(O)cc1,-3,-2,-2
Cc1ccc(S(=O)(=O)N(C)C[C@H]2Oc3ccc(NC(=O)C4CC4)cc3C(=O)N([C@H](C)CO)C[C@@H]2C)cc1,.,-10,.
C/C(=N\N1C(=O)CSC1=S)c1ccc(Br)cc1,44*,2,-2
O=c1nc2ccccc2c(NS(=O)(=O)c2ccccc2)n1-c1ccccc1,36*,-6,-3
CO[C@H]1CN(C)C(=O)c2cc(NC(=O)C3CC3)ccc2OC[C@H](C)N(CC2CCCC2)C[C@H]1C,.,-8,.
CCNC(=O)C[C@@H]1CC[C@H]2[C@@H](COC[C@H](O)CN2C(=O)Nc2ccc3c(c2)OCO3)O1,.,3,.
Cc1ccc(N2CCN(C(=S)c3ccc(N(C)C)cc3)CC2)cc1,-3,4,-1
C/C(=N\Nc1ccccc1)c1cc2ccccc2oc1=O,1,-3,0
COc1ccc(C(=O)COC(=O)/C=C/c2ccco2)cc1F,65*,1,-1
O=C(c1ccccn1)N1C[C@@H]2[C@H](c3ccccc31)[C@H](CO)N2C(=O)c1ccccn1,.,15,.
SMILES,CAL PDZ FP-1,ARNT TACC3 PPI,CAL PDZ FP-2
C[C@H]1CCCCO[C@@H](CN(C)C(=O)Nc2ccc(C(F)(F)F)cc2)[C@@H](C)CN([C@@H](C)CO)C(=O)c2cc(NC(=O)Nc3ccc4c(c3)OCO4)ccc2O1,.,-10,.
C[C@@H]1CN([C@@H](C)CO)C(=O)Cc2cc(NS(=O)(=O)c3cn(C)cn3)ccc2O[C@@H]1CN(C)S(=O)(=O)c1cccs1,.,5,.
C[C@@H]1CN([C@@H](C)CO)C(=O)c2cccc(NS(C)(=O)=O)c2O[C@@H]1CN(C)C(=O)Nc1ccc2c(c1)OCO2,.,+,.
O=C(Nc1ccc(F)c(F)c1)c1ccc2c(c1)OCO2,-1,4,-1
N=C1CCC(=N)c2c1c(O)c1ccccc1c2O,0,51*,1
C[C@@H]1CCCCO[C@@H](CN(C)C(=O)C2CCCCC2)[C@H](C)CN([C@H](C)CO)C(=O)c2cc(NS(=O)(=O)c3cn(C)cn3)ccc2O1,.,6,.
CCCCN1CCc2c([nH]c3c(C)cccc23)C1=O,72*,-3,-1
C/C(=N\Nc1nc(N)cc(Cl)n1)c1ccc(F)cc1,0,48*,-4
COc1ccc(C(=O)Nc2c(N)nc(SCC(=O)NCC3CCCO3)[nH]c2=O)cc1OC (stereo not drawn),92*,-3,-1
